Data as given in ChEMBL document CHEMBL2177011, “Discovery, synthesis, and biological evaluation of orally active pyrrolidone derivatives as novel inhibitors of p53-MDM2 protein-protein interaction” (J Med Chem, 2012).

Key:
[1] = test system: SAOS-2; experiment: Antiproliferative activity against p53 deficient human Saos2 cells after 72 hrs by MTT assay; format: functional, cell-based; details: SAOS-2, 72 h
Outline: (§1)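 Cells seeded at 5−6 × 10⁴ per well and cultured 24 h, then exposed in triplicate wells to a range of compound concentrations for 72 h, with 0.1% DMSO as control. MTT (5 mg/mL solution) was added for 4 h at 37 °C, formazan dissolved in DMSO, absorbance read at 570 nm. Drug-free wells served as blanks; IC50 calculated.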

[2] = test system: A549; experiment: Induction of apoptosis in human A549 cells expressing wild type p53 after 48 hrs using annexin V-FITC staining by flow cytometry assay; format: functional, cell-based
Outline: (§2)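 A549 cells (5 × 10⁵ cells/mL) were seeded in six-well plates and treated at 5−20 μM for 48 h. Cells were harvested by trypsinization, washed twice in cold PBS and resuspended in binding buffer. They were stained with annexin V-FITC for 15 min at room temperature, then with PI for 15 min in the dark, and analyzed by flow cytometry; n = 3.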

[3] = test system: A549; experiment: Induction of apoptosis in human A549 cells expressing wild type p53 at 10 uM after 48 hrs using annexin V-FITC staining by flow cytometry assay; format: functional; outline: as §2
[4] = test system: A549; experiment: Induction of apoptosis in human A549 cells expressing wild type p53 at 20 uM after 48 hrs using annexin V-FITC staining by flow cytometry assay; format: functional; outline: as §2
[5] = test system: U2OS; experiment: Antiproliferative activity against human U2OS cells expressing wild type p53 after 72 hrs by MTT assay; format: functional, cell-based; details: Homo sapiens, U2OS, 72 h; read-out: IC50; outline: as §1
[6] = test system: A549; experiment: Induction of apoptosis in human A549 cells expressing wild type p53 at 5 uM after 48 hrs using annexin V-FITC staining by flow cytometry assay; format: functional; outline: as §2
[7] = test system: A549; experiment: Antiproliferative activity against human A549 cells expressing wild type p53 after 72 hrs by MTT assay; format: functional, cell-based; details: Homo sapiens, A549, 72 h; read-out: IC50; outline: as §1
[8] = test system: NCI-H1299; experiment: Antiproliferative activity against p53 deficient human NCI-H1299 cells after 72 hrs by MTT assay; format: functional, cell-based; details: NCI-H1299, 72 h; outline: as §1
[9] = target: Tumour suppressor protein p53/Mdm4 (Homo sapiens, UniProt O15151); experiment: (§3) Inhibition of p53-MDMX interaction after 1 hr by fluorescence polarization assay; format: protein assay
[10] = target: Tumour suppressor p53/oncoprotein Mdm2 (Homo sapiens, UniProt Q00987); experiment: Inhibition of p53-MDM2 interaction after 1 hr by fluorescence polarization assay; format: protein assay
[11] = test system: Mus musculus; experiment: Toxicity in nude BALB/C mouse assessed as mortality at 200 mg/kg, po qd for 14 days; format: organism-based; set-up: dose 200 mg/kg, route oral; details: in vivo, 336 h
Outline: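 Male BALB/C nude mice (18−20 g) carried subcutaneous A549 implants in the right axilla. Dosing began once tumors reached 100−300 mm³, 13 days after implantation. Animals were randomized into groups of 6 per treatment and 10 controls, then given 200 mg/kg by gavage once daily for 14 consecutive days. Body weight was recorded every 4 days. Mice were sacrificed on day 29 or 33.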

[12] = test system: A549; experiment: Antitumor activity against human A549 cells expressing wild type p53 xenografted in nude BALB/C mouse assessed as inhibition of tumor growth at 200 mg/kg, po qd for 14 days; format: functional; details: A549, 336 h, read-out: TGI
Outline: (§4)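 Male BALB/C nude mice (18−20 g) had A549 cells implanted subcutaneously in the right axilla. Dosing started on day 13, when tumors reached 100−300 mm³. Mice were randomized (6 per treatment group, 10 controls) and dosed by gavage once daily for 14 days. Caliper tumor volume (TV = 1/2 × a × b²) was taken every 4 days; relative tumor volume was used. Mice were sacrificed on day 29 or 33.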

[13] = test system: A549; experiment: Antitumor activity against human A549 cells expressing wild type p53 xenografted in nude BALB/C mouse assessed as inhibition of tumor growth at 300 mg/kg, po qd for 14 days; format: functional; details: A549, 336 h, read-out: TGI; outline: as §4
[14] = target: Tumour suppressor protein p53/Mdm4 (Homo sapiens, UniProt P04637+O15151); experiment: as §3; format: protein assay
[15] = test system: Mus musculus; experiment: Toxicity in human A549 cells expressing wild type p53 xenografted nude BALB/C mouse assessed as reduction of body weight at 300 mg/kg, po qd for 14 days; format: organism-based; set-up: dose 300 mg/kg, route oral; details: in vivo, 336 h
Outline: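 Subcutaneous A549 xenografts (right axilla) in male BALB/C nude mice (18−20 g). From day 13 (tumors 100−300 mm³), the compound was given by gavage once daily for 14 days (6 animals per group; vehicle control group). Body weight was recorded every 4 days during treatment.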

Tumour suppressor protein p53/Mdm4 (Homo sapiens, UniProt O15151), sequence (P04637 whole entry): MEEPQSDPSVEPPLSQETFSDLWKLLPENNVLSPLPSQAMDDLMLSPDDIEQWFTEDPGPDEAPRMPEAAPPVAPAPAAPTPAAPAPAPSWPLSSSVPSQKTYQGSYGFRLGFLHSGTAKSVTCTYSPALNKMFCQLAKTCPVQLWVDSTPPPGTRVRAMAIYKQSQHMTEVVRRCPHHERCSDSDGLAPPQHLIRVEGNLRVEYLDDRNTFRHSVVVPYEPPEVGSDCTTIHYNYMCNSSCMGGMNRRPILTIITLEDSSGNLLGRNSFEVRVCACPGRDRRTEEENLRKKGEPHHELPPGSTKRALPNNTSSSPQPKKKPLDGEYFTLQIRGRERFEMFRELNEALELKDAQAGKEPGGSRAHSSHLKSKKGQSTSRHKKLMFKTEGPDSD
Tumour suppressor protein p53/Mdm4 (Homo sapiens, UniProt O15151), sequence (O15151 whole entry): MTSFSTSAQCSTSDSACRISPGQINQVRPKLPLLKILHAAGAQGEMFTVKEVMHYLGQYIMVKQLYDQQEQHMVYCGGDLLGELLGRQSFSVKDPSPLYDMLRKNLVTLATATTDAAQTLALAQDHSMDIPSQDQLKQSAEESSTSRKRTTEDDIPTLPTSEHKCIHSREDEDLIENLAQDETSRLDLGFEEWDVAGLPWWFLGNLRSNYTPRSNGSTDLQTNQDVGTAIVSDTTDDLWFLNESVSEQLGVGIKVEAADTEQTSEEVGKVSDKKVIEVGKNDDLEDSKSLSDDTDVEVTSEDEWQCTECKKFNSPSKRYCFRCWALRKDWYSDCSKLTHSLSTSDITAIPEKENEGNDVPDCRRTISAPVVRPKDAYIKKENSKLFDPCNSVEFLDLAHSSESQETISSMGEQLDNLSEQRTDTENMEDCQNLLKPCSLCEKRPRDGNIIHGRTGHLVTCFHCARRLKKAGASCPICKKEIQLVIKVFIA
Tumour suppressor p53/oncoprotein Mdm2, sequence (P04637 whole entry): as the sequence (P04637 whole entry) above
Tumour suppressor p53/oncoprotein Mdm2, sequence (Q00987 whole entry): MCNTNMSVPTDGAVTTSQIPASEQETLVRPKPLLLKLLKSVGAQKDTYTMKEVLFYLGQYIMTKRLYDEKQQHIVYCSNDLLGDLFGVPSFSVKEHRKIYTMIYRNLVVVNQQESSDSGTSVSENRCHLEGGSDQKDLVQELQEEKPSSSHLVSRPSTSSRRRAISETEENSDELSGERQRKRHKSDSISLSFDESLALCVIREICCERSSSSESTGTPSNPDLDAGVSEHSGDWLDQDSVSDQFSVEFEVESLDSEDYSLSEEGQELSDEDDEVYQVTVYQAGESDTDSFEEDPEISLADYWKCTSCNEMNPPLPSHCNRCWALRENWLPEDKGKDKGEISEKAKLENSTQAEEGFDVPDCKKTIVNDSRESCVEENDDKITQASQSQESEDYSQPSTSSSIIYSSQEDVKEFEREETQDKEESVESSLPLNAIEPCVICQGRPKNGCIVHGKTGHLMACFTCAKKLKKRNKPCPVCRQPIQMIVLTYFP
Tumour suppressor protein p53/Mdm4 (Homo sapiens, UniProt P04637+O15151), sequence (P04637 whole entry): as the sequence (P04637 whole entry) above
Tumour suppressor protein p53/Mdm4 (Homo sapiens, UniProt P04637+O15151), sequence (O15151 whole entry): as the sequence (O15151 whole entry) above

Structure (SMILES) | IC50 [1] | Activity [2] | Activity [3] | Activity [4] | IC50 [5] | Activity [6] | IC50 [7] | IC50 [8] | Ki [9] | Ki [10] | Activity [11] | inhibition in vivo at 200 mg/kg [12] | inhibition in vivo at 300 mg/kg [13] | Ki [14] | Activity [15]
COc1ccc(C2=N[C@@H](c3ccc(Cl)cc3)[C@@H](c3ccc(Cl)cc3)N2C(=O)N2CCNC(=O)C2)c(OC(C)C)c1 [NUTLIN-3] | 31.6 µM | Dose-dependent effect | 6.46% | 15.49% | 14.3 µM | 0.9% | – | – | – | – | – | – | – | – | –
CCOC1=C(C(=O)c2ccccc2)C(c2ccc(Br)cc2)N(CCCn2ccnc2)C1=O (configuration not stated) | 31.7 µM | – | – | – | 21.9 µM | – | 35.2 µM | 28.9 µM | 38.9 µM | 0.69 µM | – | – | – | – | –
O=C(C1=C(OC2CCCCC2)C(=O)N(CCCn2ccnc2)C1c1ccc(Br)cc1)c1ccccc1 (configuration not stated) | 29.7 µM | – | – | – | 22.4 µM | – | 31.2 µM | 19.9 µM | 17.9 µM | 0.49 µM | – | – | – | – | –
CC(C)OC1=C(C(=O)c2ccccc2)C(c2ccc(Br)cc2)N(CCCn2ccnc2)C1=O (configuration not stated) | 23 µM | – | – | – | 24.8 µM | – | 8.72 µM | 18.9 µM | – | – | Non-toxic | 40% | – | – | –
COCCOC1=C(C(=O)c2ccccc2)C(c2ccc(Br)cc2)N(CCCn2ccnc2)C1=O (configuration not stated) | – | – | – | – | – | – | – | – | 2.11 µM | 1.34 µM | – | – | – | – | –
CCCOC1=C(C(=O)c2ccccc2)C(c2ccc(Br)cc2)N(CCCn2ccnc2)C1=O (configuration not stated) | – | – | – | – | – | – | – | – | 9.32 µM | 6.97 µM | – | – | – | – | –
C[C@@H](NC1=C(C(=O)c2ccccc2)[C@@H](c2ccc(Br)cc2)N(CCCn2ccnc2)C1=O)c1ccccc1 | 27.4 µM | Dose-dependent effect | 4.02% | 17.85% | 28.1 µM | 0.63% | 1.97 µM | 14.4 µM | – | – | Non-toxic | 40% | 52.5% | Not Active | Non-toxic
CCCCCOC1=C(C(=O)c2ccccc2)C(c2ccc(Br)cc2)N(CCCn2ccnc2)C1=O (configuration not stated) | 9.99 µM | – | – | – | 9.14 µM | – | 7.29 µM | 10.3 µM | – | 0.34 µM | – | – | – | Not Active | –
